Data on six compounds can be found in PMC6923801 (Journal of medicinal chemistry, 2019).

For one series, the target named is human GPR68 (Homo sapiens, UniProt Q15743). The series is described as follows: GloSensor cAMP assay, proton-mediated Gs-cAMP production at human GPR68. It is filed as cell-based. Particulars: for Δ: difference of Log(αβ/KB) from that of 1; for Δ / −Log (KB) / Log (αβ/KB) / fold increased allosteric activity (log(αβ/KB)) compared to 1: human GPR68; for Log (α): affinity cooperativity; for Log (α) / Log (β): human GPR68, HEK293T, Gs-cAMP; for Log (α) / −Log (KB) / Log (αβ/KB) / Log (β): mean ± SEM; for −Log (KB): allosteric binding affinity from functional assay; for Log (αβ/KB): allosteric index; for Log (β): efficacy cooperativity; for PAM activity at GPR68: inactive analogues. A digest of the protocol:
(§1)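 HEK293T cells were transiently transfected with receptor and GloSensor cAMP plasmids, overnight (16–20 h). Cells were plated on poly-L-Lys in DMEM + 1% dFBS for 6–24 h, then loaded with 3.5 mM luciferin (HBSS, 20 mM TAPS, pH 8.40) for 1 h at 37 °C. Drug was applied in Ca/Mg-free HBSS pH buffers (MES 5.60–6.70, HEPES 6.80–8.20, TAPS 8.30–8.60) with 10 μM Ro 20-1724. Luminescence was read at 20–30 min.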
For orientation: Changes in cAMP serve as a functional read-out for many G protein-coupled receptors.

A further series has as its target mouse GPR68 (Mus musculus, UniProt Q8BFQ3). The series is described as follows: GloSensor cAMP assay at mouse GPR68. It is filed as cell-based. The conditions noted are these: for Δ: difference of Log(αβ/KB) at mouse GPR68 from the corresponding values at human GPR68. A digest of the protocol:
as §1

In series [1] the target is T1, GPR4 (Homo sapiens, UniProt P46093). Particulars: cited from earlier work.
T1 sequence (P46093 whole entry): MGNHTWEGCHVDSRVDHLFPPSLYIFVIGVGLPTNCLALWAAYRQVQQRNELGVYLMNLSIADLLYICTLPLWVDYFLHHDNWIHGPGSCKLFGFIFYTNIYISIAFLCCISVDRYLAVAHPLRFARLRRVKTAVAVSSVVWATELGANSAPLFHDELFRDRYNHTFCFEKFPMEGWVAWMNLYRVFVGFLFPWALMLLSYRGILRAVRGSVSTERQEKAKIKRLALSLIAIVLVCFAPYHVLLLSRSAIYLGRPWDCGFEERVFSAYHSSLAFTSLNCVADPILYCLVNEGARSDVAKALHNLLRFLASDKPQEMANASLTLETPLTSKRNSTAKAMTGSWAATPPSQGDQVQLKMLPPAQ
For series [2], the target named is T2, GPR65 (Homo sapiens, UniProt Q8IYL9). Particulars: cited from earlier work.
T2 sequence (Q8IYL9 whole entry): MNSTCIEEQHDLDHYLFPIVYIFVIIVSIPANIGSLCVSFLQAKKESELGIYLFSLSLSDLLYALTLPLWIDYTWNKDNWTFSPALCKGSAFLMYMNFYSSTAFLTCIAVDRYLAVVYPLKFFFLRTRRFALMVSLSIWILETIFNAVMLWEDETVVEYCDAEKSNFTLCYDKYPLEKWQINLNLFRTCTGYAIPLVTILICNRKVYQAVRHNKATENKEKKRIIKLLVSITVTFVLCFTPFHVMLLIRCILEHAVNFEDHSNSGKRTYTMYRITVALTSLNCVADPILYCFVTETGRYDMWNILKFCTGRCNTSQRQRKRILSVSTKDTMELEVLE
In series [3] the test system is human GPCRome (318 GPCRs). The series is described as follows: PRESTO-Tango GPCRome off-target agonist screen. The conditions noted are these: 1 μM. It is filed as cell-based. A digest of the protocol:
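HTLA cells were plated in DMEM + 2% dFBS overnight, then transfected overnight with receptor Tango constructs (15 ng/well) by in-plate PEI. Test compound was added without medium change and left overnight. Bright-Glo luminescence was read after 20 min at room temperature and expressed as fold of basal, using quadruplicate basal and sample wells. Controls were D2 with 100 nM quinpirole and untransfected cells.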

Series [4] has as its system 48 common GPCRs, ion channels, and transporters. Kind of series: Radioligand binding panel of 48 common drug targets. A digest of the protocol:
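Binding profiling was done by the NIMH PDSP. Targets were first tested at 10 μM in quadruplicate. pKi values were determined for targets with ≥50% inhibition, from at least three independent assays, each in triplicate.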

Series [5] addresses T1, GPR4. The series is described as follows: GloSensor cAMP assay at GPR4. The conditions noted are these: proton concentration-response with increasing modulator. It is filed as cell-based. In a few lines: as §1
Series [6] deals with T2, GPR65. Kind of series: GloSensor cAMP assay at GPR65. It is filed as cell-based. Particulars: proton concentration-response with increasing modulator. A digest of the protocol:
as §1

Another series concerns the target 5-HT2B receptors (Homo sapiens, UniProt P41595). Kind of series: Calcium release functional assay at 5-HT2B receptors. It is filed as cell-based. A digest of the protocol:
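HEK293 cells stably expressing 5-HT2B were plated in DMEM with 1% dFBS overnight (16–20 h). They were loaded with Fluo-4 Direct dye for 1 h at 37 °C in HBSS with 20 mM HEPES and 2.5 mM probenecid, pH 7.40. Drug dilutions contained 1 mg/mL BSA and 0.1 mg/mL ascorbic acid. Fluorescence was read 1/s for 2 min, with 10 s baseline. Read-out was peak fold of basal within the first minute.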

A further series deals with MT1 receptor (Homo sapiens, UniProt P48039). Kind of series: Tango arrestin recruitment concentration response, MT1. It is filed as cell-based. In a few lines: (§2)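 HTLA cells were transfected overnight with receptor DNA in DMEM + 10% FBS, then plated on poly-L-Lys in DMEM + 1% dFBS. Test compound was added 6 h later and incubated overnight (16–20 h). After removal of medium, Bright-Glo reagent was added and luminescence counted.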
Sequence of MT1 receptor (P48039 whole entry): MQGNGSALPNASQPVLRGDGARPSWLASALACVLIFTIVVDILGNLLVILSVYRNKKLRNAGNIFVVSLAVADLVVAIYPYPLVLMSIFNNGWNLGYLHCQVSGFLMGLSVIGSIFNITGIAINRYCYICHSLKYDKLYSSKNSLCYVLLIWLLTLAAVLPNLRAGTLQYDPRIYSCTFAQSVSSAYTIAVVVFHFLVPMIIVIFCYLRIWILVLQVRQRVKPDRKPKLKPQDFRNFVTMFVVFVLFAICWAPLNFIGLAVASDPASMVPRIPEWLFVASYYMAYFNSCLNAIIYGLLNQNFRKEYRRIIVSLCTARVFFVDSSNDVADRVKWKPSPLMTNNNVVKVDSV

Series [7] in a line: Mouse pharmacokinetic study. It is filed as in vivo. The conditions noted are these: mice, single 25 mg/kg IP. A digest of the protocol:
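Nine male Swiss Albino mice received one intraperitoneal dose of 25 mg/kg. Vehicle was 5% N-methyl-2-pyrrolidone, 5% Solutol HS-15 and 90% normal saline. Plasma and brain were sampled at 0.5, 1.0 and 2.0 h. Concentrations are averages of three mice per time point ± SEM.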

For series [8], the target named is atypical chemokine receptor 3 (ACKR3) (Homo sapiens, UniProt P25106). Kind of series: Tango arrestin recruitment concentration response, ACKR3. It is filed as cell-based. In a few lines: as §2
Sequence of atypical chemokine receptor 3 (ACKR3) (P25106 whole entry): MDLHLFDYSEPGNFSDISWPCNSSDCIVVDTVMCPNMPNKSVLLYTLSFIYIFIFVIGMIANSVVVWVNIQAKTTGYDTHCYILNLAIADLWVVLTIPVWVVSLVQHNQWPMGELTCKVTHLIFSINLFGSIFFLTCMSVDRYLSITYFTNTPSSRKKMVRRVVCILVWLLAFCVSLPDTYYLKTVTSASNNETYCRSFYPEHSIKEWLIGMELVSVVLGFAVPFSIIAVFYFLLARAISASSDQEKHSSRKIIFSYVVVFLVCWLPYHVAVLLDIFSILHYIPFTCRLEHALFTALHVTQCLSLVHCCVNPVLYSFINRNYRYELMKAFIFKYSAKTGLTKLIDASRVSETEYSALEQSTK
A general note: Arrestin recruitment assays detect the binding of arrestin to an activated receptor.

Sequence of mouse GPR68 (Q8BFQ3 whole entry): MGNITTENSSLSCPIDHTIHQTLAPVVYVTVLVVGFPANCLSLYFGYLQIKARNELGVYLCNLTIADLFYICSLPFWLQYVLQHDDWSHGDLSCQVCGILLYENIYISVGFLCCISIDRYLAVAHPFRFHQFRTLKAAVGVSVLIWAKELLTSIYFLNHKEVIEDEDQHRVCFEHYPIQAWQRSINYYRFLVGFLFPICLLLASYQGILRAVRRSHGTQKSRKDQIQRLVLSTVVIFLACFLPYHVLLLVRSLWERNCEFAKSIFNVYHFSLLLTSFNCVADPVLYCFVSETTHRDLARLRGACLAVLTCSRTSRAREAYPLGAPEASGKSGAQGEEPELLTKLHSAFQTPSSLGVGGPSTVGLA
Sequence of 5-HT2B receptors (P41595 whole entry): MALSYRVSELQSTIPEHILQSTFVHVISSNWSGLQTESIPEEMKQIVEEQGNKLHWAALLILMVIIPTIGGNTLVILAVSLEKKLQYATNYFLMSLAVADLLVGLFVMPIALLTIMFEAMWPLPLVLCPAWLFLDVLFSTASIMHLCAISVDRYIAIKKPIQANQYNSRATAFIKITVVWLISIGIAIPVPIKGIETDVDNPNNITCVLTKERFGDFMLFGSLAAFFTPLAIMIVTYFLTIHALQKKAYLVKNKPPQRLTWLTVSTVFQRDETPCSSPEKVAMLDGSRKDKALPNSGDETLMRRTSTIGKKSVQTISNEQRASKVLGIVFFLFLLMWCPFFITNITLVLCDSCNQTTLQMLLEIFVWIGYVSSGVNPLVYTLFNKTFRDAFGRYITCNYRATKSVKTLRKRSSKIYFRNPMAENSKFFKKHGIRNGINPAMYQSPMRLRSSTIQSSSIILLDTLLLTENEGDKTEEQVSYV
Sequence of human GPR68 (Q15743 whole entry): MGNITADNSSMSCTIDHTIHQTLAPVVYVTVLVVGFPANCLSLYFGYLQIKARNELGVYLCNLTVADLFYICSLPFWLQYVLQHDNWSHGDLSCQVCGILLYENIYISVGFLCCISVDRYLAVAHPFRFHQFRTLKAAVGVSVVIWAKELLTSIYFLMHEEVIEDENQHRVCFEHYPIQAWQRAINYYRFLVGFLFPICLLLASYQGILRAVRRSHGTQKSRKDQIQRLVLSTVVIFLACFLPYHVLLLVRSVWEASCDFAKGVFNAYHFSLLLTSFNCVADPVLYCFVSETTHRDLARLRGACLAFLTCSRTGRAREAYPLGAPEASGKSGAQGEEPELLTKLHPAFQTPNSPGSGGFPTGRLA

As to `Nc1nc(NCc2ccccc2)nc(-c2ccccc2CO)n1` [Compound 1], the Kb at human GPR68 was 44.7 µM; at mouse GPR68 it was 74.1 µM. Further, the Δ is given as 0.00 on human GPR68 and −0.34 at mouse GPR68. The “activity at GPR4” value on GPR4 [1] is listed as “no activity”. At GPR65 [2], the “activity at GPR65” value is “no activity”.
With `CN(C)c1nc(NCc2ccccc2)nc(-c2ccccc2CO)n1` [Compound 7, (2-(4-(Benzylamino)-6-(dimethylamino)-1,3,5-triazin-2-yl)-phenyl)methanol], on human GPR68, the “Log (α)” value is recorded as “Inactive”, the “−Log (KB)” value is reported as “Inactive”, the “Log (αβ/KB)” value is recorded as “Inactive” and the Δ result is listed as “Inactive”. On human GPR68, the “Log (β)” value is given as “Inactive” and the “PAM activity at GPR68” value is “do not show PAM activity”. In addition, the “off-target agonist activity at human GPCRome” value (“off-target agonist activity” for short) in series [3] is “no off-target agonist activity”. Also, the “binding affinity to common drug targets” value in series [4] is “minimal binding affinities”.
As for `CC(=O)c1cccc(-c2nc(N)nc(NCc3ccccc3)n2)c1` [Compound 21, 1-(3-(4-Amino-6-(benzylamino)-1,3,5-triazin-2-yl)phenyl)ethan-1-one], at human GPR68, the “Log (α)” value is “Inactive”, the “−Log (KB)” value is “Inactive”, the “Log (αβ/KB)” value is listed as “Inactive” and the Δ result is on record as “Inactive”. Also, on human GPR68, the “Log (β)” value is “Inactive” and the “PAM activity at GPR68” value was “do not show PAM activity”. Moreover, the “off-target agonist activity” value in series [3] is reported as “no off-target agonist activity”. In addition, the “binding affinity to common drug targets” value in [4] is listed as “minimal binding affinities”.
On to `Nc1nc(NCc2ccc(Oc3ccccc3)cc2)nc(-c2c(F)cccc2CO)n1` [Compound 71, (2-(4-Amino-6-((4-phenoxybenzyl)amino)-1,3,5-triazin-2-yl)-3-fluorophenyl)methanol], for which, at human GPR68, the Kb is 1.41 µM, the Δ amounted to 1.52 and the “fold increased allosteric activity (log(αβ/KB)) compared to 1” value is reported as 33 fold. The same compound had a Kb at mouse GPR68 of 7.59 µM. In addition, the “PAM activity at GPR4” value on GPR4 [5] was “no PAM activity”. On GPR65 [6], the “PAM activity at GPR65” value is “weak potentiation of proton activity at GPR65 only at high concentrations”. Besides, the “agonist activity at 5-HT2B receptors” value at 5-HT2B receptors is given as “no agonist activity”. Besides, the “off-target agonist activity” value in series [3] is “agonist activity only at the MT1 and MT2 receptors”. Further, the “agonist type at MT1” value on MT1 receptor is recorded as “weak full agonist”. Moreover, in series [7], the bioavailability entry is “bioavailable”; the blood-brain barrier penetration result is “can readily cross the BBB”; the clinical signs entry was “no clinical signs observed”; the “time high exposure levels in plasma and brain were maintained” value was found to be 2 h.
On to `Nc1nc(NCCc2ccccc2)nc(-c2cc(Cl)ccc2CO)n1` [Compound 77, (2-(4-Amino-6-(phenethylamino)-1,3,5-triazin-2-yl)-4-chlorophenyl)methanol], for which, at human GPR68, the Kb is 7.24 µM, the Δ came out at 0.95 and the “fold increased allosteric activity (log(αβ/KB)) compared to 1” value was “approximately 10 fold”. At mouse GPR68, the Kb is 19.1 µM and the Δ is listed as −0.34. In addition, on GPR4 [5], the “PAM activity at GPR4” value is given as “no effect or weak activity only at high concentrations”. In addition, at GPR65 [6], the “PAM activity at GPR65” value is “no effect or weak activity only at high concentrations”. The “agonist activity at 5-HT2B receptors” value on 5-HT2B receptors was “no agonist activity”. Further, in series [3], the “off-target agonist activity” value is “agonist activity at an atypical chemokine receptor 3 (ACKR3)”. Further, the “agonist type at ACKR3” value in series [8] was “full agonist activities”.
With `Nc1nc(NCCCc2ccccc2)nc(-c2cc(Cl)ccc2CO)n1` [Compound 78, (2-(4-Amino-6-((3-phenylpropyl)amino)-1,3,5-triazin-2-yl)-4-chlorophenyl)methanol], at human GPR68, the Kb was 4.47 µM, the Δ is 1.07 and the “fold increased allosteric activity (log(αβ/KB)) compared to 1” value is “approximately 10 fold”. Besides, on mouse GPR68, the Kb is 13.8 µM and the Δ is recorded as −0.40. Besides, on GPR4 [5], the “PAM activity at GPR4” value was “no effect or weak activity only at high concentrations”. Besides, the “PAM activity at GPR65” value on GPR65 [6] was “no effect or weak activity only at high concentrations”. The “agonist activity at 5-HT2B receptors” value at 5-HT2B receptors was “no agonist activity”. In [3], the “off-target agonist activity” value is recorded as “agonist activity at an atypical chemokine receptor 3 (ACKR3)”. The “agonist type at ACKR3” value in [8] is given as “full agonist activities”.
